{
  "source": "ChEMBL document CHEMBL1131605",
  "about": "“Synthesis and pharmacological activity of triazolo[1,5-a]triazine derivatives inhibiting eosinophilia” (1998)",
  "data": [
    {"system": "Rattus norvegicus", "experiment": "Percent inhibition value on the Sephadex-induced lung eosinophilia model at an intraperitoneal (ip) dose of 3 mg/kg", "type": "functional", "outline": "(§1)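 Male Wistar rats, five per group; Sephadex G-200 (0.5 mg/mL in sterile saline, swollen by boiling 5 h), 1 mL injected via tail vein on days 0, 3 and 5; drug or vehicle given ip 10 min before each Sephadex injection. Day 7: lavage with heparinized PBS (37 °C), repeated, pooled; cells counted microscopically. Inhibition (%) from group-mean eosinophil/total-cell ratio versus vehicle.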", "units": {"inhibition in vivo at 3 mg/kg": "%"}, "values": [
      {"compound": "C/N=C(\\S)n1nc(-c2ccco2)nc1N", "inhibition in vivo at 3 mg/kg": 18},
      {"compound": "Cn1cnc2nc(-c3ccc(Cl)cc3Cl)nn2c1=S", "inhibition in vivo at 3 mg/kg": 90},
      {"compound": "C/N=C(\\S)n1nc(/C=C/c2ccc(Cl)cc2)nc1N", "inhibition in vivo at 3 mg/kg": 25},
      {"compound": "C/N=C(\\S)n1nc(-c2ccc(-c3ccccc3)cc2)nc1N", "inhibition in vivo at 3 mg/kg": 58},
      {"compound": "C/N=C(\\S)n1nc(-c2ccc(Cl)c3ccccc23)nc1N", "inhibition in vivo at 3 mg/kg": 14},
      {"compound": "Cn1cnc2nc(-c3ccc(F)cc3)nn2c1=S", "inhibition in vivo at 3 mg/kg": 38},
      {"compound": "Cn1cnc2nc(-c3ccc(Br)cc3)nn2c1=S", "inhibition in vivo at 3 mg/kg": 84},
      {"compound": "Cc1nc2nc(-c3ccc(Cl)cc3)nn2c(=S)n1C", "inhibition in vivo at 3 mg/kg": 60},
      {"compound": "C/N=C(\\S)n1nc(-c2ccc(Cl)cn2)nc1N", "inhibition in vivo at 3 mg/kg": -2},
      {"compound": "C/N=C(\\S)n1nc(-c2cccs2)nc1N", "inhibition in vivo at 3 mg/kg": -7},
      {"compound": "C/N=C(\\S)n1nc(-c2ccc(Cl)cc2)nc1N", "inhibition in vivo at 3 mg/kg": 88},
      {"compound": "C/N=C(\\S)n1nc(Oc2ccccc2)nc1N", "inhibition in vivo at 3 mg/kg": -5},
      {"compound": "Cn1cnc2nc(-c3ccc(Cl)c(Cl)c3)nn2c1=S", "inhibition in vivo at 3 mg/kg": 89},
      {"compound": "C/N=C(\\S)n1nc(C#Cc2ccccc2)nc1N", "inhibition in vivo at 3 mg/kg": 0},
      {"compound": "C/N=C(\\S)n1nc(Cc2ccccc2)nc1N", "inhibition in vivo at 3 mg/kg": -24},
      {"compound": "Cn1c(-c2ccccc2)nc2nc(-c3ccc(Cl)cc3)nn2c1=S", "inhibition in vivo at 3 mg/kg": 5},
      {"compound": "Cn1cnc2nc(-c3ccc(Cl)cc3)nn2c1=S", "inhibition in vivo at 3 mg/kg": 90},
      {"compound": "C/N=C(\\S)n1nc(-c2ccc(Cl)nc2)nc1N", "inhibition in vivo at 3 mg/kg": -9},
      {"compound": "CNC(=S)n1nc(/N=C/c2ccccc2)nc1N", "inhibition in vivo at 3 mg/kg": 37},
      {"compound": "Cn1cnc2nc(-c3ccc(C(F)(F)F)cc3)nn2c1=S", "inhibition in vivo at 3 mg/kg": 87}
    ]},
    {"system": "Rattus norvegicus", "experiment": "Percent inhibition value on the Sephadex-induced lung eosinophilia model at an intraperitoneal (ip) dose of 0.1 mg/kg", "type": "functional", "outline": "as §1", "units": {"inhibition in vivo at 0.1 mg/kg": "%"}, "values": [
      {"compound": "C[C@@H]1C[C@H]2[C@@H]3CCC4=CC(=O)C=C[C@]4(C)[C@@]3(F)[C@@H](O)C[C@]2(C)[C@@]1(O)C(=O)CO", "note": "[DEXAMETHASONE]", "inhibition in vivo at 0.1 mg/kg": 95}
    ]},
    {"system": "Rattus norvegicus", "experiment": "Percent inhibition value on the Sephadex-induced lung eosinophilia model at an intraperitoneal (ip) dose of 30 mg/kg", "type": "functional", "outline": "as §1", "units": {"inhibition in vivo at 30 mg/kg": "%"}, "values": [
      {"compound": "Cn1cnc2ccccc2c1=S", "inhibition in vivo at 30 mg/kg": 22},
      {"compound": "CCCCn1cnc2ncnn2c1=S", "inhibition in vivo at 30 mg/kg": 23},
      {"compound": "Cn1c(-c2ccccc2)nc2ncnn2c1=S", "inhibition in vivo at 30 mg/kg": 29},
      {"compound": "CCOc1ncnc2ncnn12", "inhibition in vivo at 30 mg/kg": 6},
      {"compound": "Cn1cnc2ncnc-2c1S", "inhibition in vivo at 30 mg/kg": 9},
      {"compound": "CCCn1cnc2ncnn2c1=S", "inhibition in vivo at 30 mg/kg": 49},
      {"compound": "CSc1nc(N)nc2ncnn12", "inhibition in vivo at 30 mg/kg": -29},
      {"compound": "CCOC(=O)C(=O)Nc1nc2ncn(C)c(=S)n2n1", "inhibition in vivo at 30 mg/kg": -2},
      {"compound": "Cn1cnc2nc(-c3ccc(C#N)cc3)nn2c1=S", "inhibition in vivo at 30 mg/kg": 79},
      {"compound": "Cn1cnc2ncnn2c1=S", "inhibition in vivo at 30 mg/kg": 69},
      {"compound": "CNC(=S)n1nc(SC)nc1N", "inhibition in vivo at 30 mg/kg": 54},
      {"compound": "Cn1cnc2ncnn2c1=O", "inhibition in vivo at 30 mg/kg": 17},
      {"compound": "Cc1nc2ncnn2c(=S)n1C", "inhibition in vivo at 30 mg/kg": 18},
      {"compound": "CSc1nc(N)n2ncnc2n1", "inhibition in vivo at 30 mg/kg": -7},
      {"compound": "c1nc2nc(NC3CCCCC3)nc(NC3CCCCC3)n2n1", "inhibition in vivo at 30 mg/kg": 1},
      {"compound": "CNc1nc(NC)n2ncnc2n1", "inhibition in vivo at 30 mg/kg": 38},
      {"compound": "Cn1cnc2nc(-c3ccc(Cl)cc3)nn2c1=S", "inhibition in vivo at 30 mg/kg": 92},
      {"compound": "Cn1cnc2nc(-c3ccccc3)nn2c1=S", "inhibition in vivo at 30 mg/kg": -1},
      {"compound": "Cn1cnc2nncc-2c1S", "inhibition in vivo at 30 mg/kg": -13}
    ]}
  ]
}
